Calls of active or inactive are those of the source. The calls are words filed in the database; no cut-off is given here.
Key:
[1] = biological target: Coagulation factor X (Homo sapiens, UniProt P00742); test: Inhibition of coagulation factor 10a (unknown origin) incubated for 2 mins in presence of AT3 by chromogenic substrate based […] assay
Summary of the method: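 Two-stage chromogenic anti-FXa: sample (heparin 0.002-500 nM or trisaccharide 3.9-4000 nM) with ATIII (0.04 IU), 2 min at 37 °C; FXa (0.32 μg) added, 2 min at 37 °C; chromogenic substrate added, stopped after 2 min with citric acid (20 g/L). Absorbance at 405 nm in triplicate, minus reverse-order sample blank.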

[2] = biological target: T1, Heparanase (Homo sapiens, UniProt Q9Y251); test: Inhibition of heparanase (unknown origin) using biotin-heparan sulfate-Eu cryptate as substrate preincubated for 10 mins followed by substrate addition and measured after 60 mins by TR-FRET assay
T1 sequence (Q9Y251 whole entry): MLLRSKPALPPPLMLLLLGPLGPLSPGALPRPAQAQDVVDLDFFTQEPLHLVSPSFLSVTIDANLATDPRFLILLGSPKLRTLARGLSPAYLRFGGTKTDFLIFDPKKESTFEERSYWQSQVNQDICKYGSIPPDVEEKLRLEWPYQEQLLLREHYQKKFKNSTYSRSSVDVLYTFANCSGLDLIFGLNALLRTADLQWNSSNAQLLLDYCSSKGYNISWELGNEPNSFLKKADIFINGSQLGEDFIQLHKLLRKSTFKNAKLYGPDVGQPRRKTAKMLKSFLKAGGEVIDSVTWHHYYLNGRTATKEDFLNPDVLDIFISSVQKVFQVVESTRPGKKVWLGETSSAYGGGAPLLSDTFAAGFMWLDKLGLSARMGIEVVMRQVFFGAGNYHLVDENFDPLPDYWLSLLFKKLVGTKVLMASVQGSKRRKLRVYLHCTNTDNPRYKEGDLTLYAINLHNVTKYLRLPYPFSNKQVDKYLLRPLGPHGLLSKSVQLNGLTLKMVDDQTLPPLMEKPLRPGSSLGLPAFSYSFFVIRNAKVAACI

[3] = biological target: Prothrombin (Homo sapiens, UniProt P00734); test: Inhibition of coagulation factor 2a (unknown origin) incubated for 2 mins in presence of AT3 by chromogenic substrate based […] assay
Summary of the method: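 Two-stage chromogenic anti-FIIa: sample (heparin 0.002-500 nM or trisaccharide 3.9-4000 nM) with ATIII (0.01 IU), 2 min at 37 °C; FIIa (1.2 nkat) added, 2 min at 37 °C; chromogenic substrate added, stopped after 2 min with citric acid (20 g/L). A405 read in triplicate; reverse-order sample blank subtracted.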

[4] = biological target: T2, Platelet factor 4 (Homo sapiens, UniProt P02776); test: Binding affinity to PF4 (unknown origin) by BLI assay
T2 sequence (P02776 whole entry): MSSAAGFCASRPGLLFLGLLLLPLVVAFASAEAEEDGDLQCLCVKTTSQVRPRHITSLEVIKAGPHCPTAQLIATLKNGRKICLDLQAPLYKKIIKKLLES
Summary of the method: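 PF4 (100 nM) mixed with ligand (0.08-250 μM trisaccharide; heparin 0.4-400 nM); free PF4 probed against biotin-heparin (5 μg/mL, 18 kDa) loaded on streptavidin biosensors. Mass-transport conditions; response fitted to a solution-affinity equation.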

[5] = biological target: T3, Heparanase (Homo sapiens) (UniProt Q9Y251); test: Inhibition of human recombinant heparanase assessed as reduction in [35S] labeled ECM degradation at 50 ug/ml incubated for 5 hrs relative to control
T3 sequence (whole entry): T1 sequence (Q9Y251 whole entry)
Summary of the method: (§1)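 [35S]sulfate-labeled ECM on 35 mm dishes incubated 5 h at 37 °C with recombinant human heparanase (0.5 ng/ml), with or without inhibitor, in 1 ml containing 50 mM NaCl, 1 mM DTT, 1 mM CaCl2, 10 mM phosphate-citrate pH 6.0. Released material gel-filtered on Sepharose 6B, eluted with PBS; 0.2 ml fractions counted for radioactivity.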

[6] = biological target: T3, Heparanase (Homo sapiens); test: Inhibition of human recombinant heparanase assessed as reduction in [35S] labeled ECM degradation at 10 ug/ml incubated for 5 hrs relative to control; summary of the method: as §1
[7] = system: MIN6; test: Inhibition of heparanase (unknown origin) assessed as reduction in ROS production in mouse MIN6 cells co-incubated with heparanase-producing CHO cells at 15 uM incubated for 24 hrs by mitochondrial ROS probe staining based fluorescence microscopic method; type: functional, cell-based
Summary of the method: (§2)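 MIN6 mouse insulinoma cells in high-glucose DMEM, 10% FBS, 50 μM β-mercaptoethanol, seeded in 4-well slide chambers. At ~50% confluency, switched to conditioned medium from heparanase-producing or control CHO cells and given PBS vehicle or inhibitor for 24 h. Stained with mitochondrial ROS tracker (100 nM); fluorescence imaged by microscopy and extent/intensity quantified.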

[8] = system: MIN6; test: Inhibition of ROS production in mouse MIN6 cells at 15 uM incubated for 24 hrs by mitochondrial ROS probe staining based fluorescence microscopic method; type: functional, cell-based; summary of the method: as §2
[9] = biological target: T3, Heparanase (Homo sapiens); test: Inhibition of heparanase (unknown origin) assessed as reduction in ROS-mediated SOD1 mRNA level in mouse MIN6 cells co-incubated with heparanase-producing CHO cells at 15 uM incubated for 24 hrs by qRT-PCR analysis; type: cell-based
Summary of the method: (§3)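 MIN6 cells grown in high-glucose DMEM/10% FBS/50 μM β-mercaptoethanol, cultured at ~50% confluency in conditioned medium from heparanase-producing or control CHO cells with PBS vehicle or inhibitor for 24 h. Total RNA extracted with Trizol; cDNA made from 500 ng RNA; transcripts measured by quantitative real-time PCR.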

[10] = biological target: T3, Heparanase (Homo sapiens); test: Inhibition of heparanase (unknown origin) assessed as reduction in ROS-mediated ERO1alpha mRNA level in mouse MIN6 cells co-incubated with heparanase-producing CHO cells at 15 uM incubated for 24 hrs by qRT-PCR analysis; type: cell-based; summary of the method: as §3
[11] = system: MIN6; test: Inhibition of ROS production in mouse MIN6 cells assessed as reduction in SOD1 mRNA level at 15 uM incubated for 24 hrs by qRT-PCR analysis; type: functional, cell-based; summary of the method: as §3
[12] = system: MIN6; test: Inhibition of ROS production in mouse MIN6 cells assessed as reduction in ERO1alpha mRNA level at 15 uM incubated for 24 hrs by qRT-PCR analysis; type: functional, cell-based; summary of the method: as §3

Coagulation factor X, sequence (P00742 41-179 limits assumed): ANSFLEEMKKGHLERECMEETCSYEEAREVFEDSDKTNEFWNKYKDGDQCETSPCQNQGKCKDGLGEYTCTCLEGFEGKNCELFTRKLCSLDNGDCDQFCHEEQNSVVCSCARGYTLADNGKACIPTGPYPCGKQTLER
Coagulation factor X, sequence (P00742 235-488 limits assumed): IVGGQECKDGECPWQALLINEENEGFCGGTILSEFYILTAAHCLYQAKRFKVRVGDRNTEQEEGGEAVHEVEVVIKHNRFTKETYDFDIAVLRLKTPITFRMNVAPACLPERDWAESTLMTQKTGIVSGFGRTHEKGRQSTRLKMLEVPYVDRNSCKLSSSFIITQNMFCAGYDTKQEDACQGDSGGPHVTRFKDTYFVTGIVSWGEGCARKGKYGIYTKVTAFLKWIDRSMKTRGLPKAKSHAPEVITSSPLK

IC50 [1] | IC50 [2] | IC50 [3] | Kd [4] | inhibition [5] | inhibition [6] | inhibition [9] | inhibition [10] | Compound | inhibition [7] | inhibition [8] | inhibition [11] | inhibition [12]
11 nM | – | – | – | – | – | – | – | CO[C@H]1O[C@H](COS(=O)(=O)O)[C@@H](O[C@@H]2O[C@@H](C(=O)O)[C@@H](O[C@H]3O[C@H](COS(=O)(=O)O)[C@@H](O[C@@H]4O[C@H](C(=O)O)[C@@H](O[C@H]5O[C@H](COS(=O)(=O)O)[C@@H](O)[C@H](O)[C@H]5NS(=O)(=O)O)[C@H](O)[C@H]4O)[C@H](OS(=O)(=O)O)[C@H]3NS(=O)(=O)O)[C@H](O)[C@H]2OS(=O)(=O)O)[C@H](O)[C@H]1NS(=O)(=O)O [FONDAPARINUX] | – | – | – | –
> 2000 nM | 393 nM | > 2000 nM | 16000 nM | 100% | 50% | Active | Active | O=C(O)[C@H]1O[C@@H](O[C@H]2[C@H](O)[C@@H](NS(=O)(=O)O)[C@@H](OCCNS(=O)(=O)O)O[C@@H]2COS(=O)(=O)O)[C@H](O)[C@@H](O)[C@@H]1O[C@H]1O[C@H](COS(=O)(=O)O)[C@@H](O)[C@H](O)[C@H]1NS(=O)(=O)O | Active | Active | Active | Active
– | 42100 nM | – | – | – | – | – | – | O=C(O)[C@H]1O[C@@H](O[C@H]2[C@H](O)[C@@H](NS(=O)(=O)O)[C@H](OCCNS(=O)(=O)O)O[C@@H]2COS(=O)(=O)O)[C@H](O)[C@@H](O)[C@@H]1O[C@H]1O[C@H](COS(=O)(=O)O)[C@@H](O)[C@H](O)[C@H]1NS(=O)(=O)O | – | – | – | –

Reference: ChEMBL document CHEMBL4342500, “Modulating Heparanase Activity: Tuning Sulfation Pattern and Glycosidic Linkage of Oligosaccharides” (J Med Chem, 2020)
